Results gathered from unrelated publications.
Each line is one published result; the experiments were not run side by side.
Medium: PAMPA

| SMILES | concentration | time | pH | Papp [×10⁻⁶ cm/s] |
| --- | --- | --- | --- | --- |
| CCOC(=O)c1ccc(O)cc1 | 5 µM |  | pH 7.4 | 4.72 |
| Cc1c(S(=O)(=O)N2CCn3nccc3C2)cc(C(=O)NCc2cccnc2N2CCCC2)n1C |  |  |  | 27.9 |
| CCCCC(CC)COC(=O)c1ccc(O)cc1 (stereo not shown) | 5 µM |  | pH 7.4 | 1.49 |
| Cc1[nH]c(C)c(S(=O)(=O)Nc2ccc(C(F)(F)F)c(Cl)c2Cl)c1C(=O)N1CCC(F)(F)C1 |  |  |  | 0.18 |
| Cc1c(S(=O)(=O)N2CCn3nccc3C2)cc(C(=O)NCc2c(F)ccc3cnn(C)c23)n1C |  |  |  | 25 |
| C=C(CC(=O)OC)C(=O)OCOC(=O)C(C)(C)C | 10 µM | 4 h | pH 7.4 | > 10 |
| CCCOC(=O)c1ccc(O)cc1 | 5 µM |  | pH 7.4 | 7.04 |
| C=C(CC(=O)OC)C(=O)OCOC(=O)OC(C)C | 10 µM | 4 h | pH 7.4 | > 10 |
| Cc1[nH]c(C)c(S(=O)(=O)Nc2ccc(C(F)(F)F)c(Cl)c2)c1C(=O)N(C)C |  |  |  | 11 |
| C=C(CC(=O)OCOC(=O)C(C)(C)C)C(=O)O | 10 µM | 4 h | pH 7.4 | < 1 |
| Cc1c(S(=O)(=O)N2CCc3[nH]ncc3C2)cc(C(=O)NCc2cccnc2N2CCCC2)n1C |  |  |  | 14.4 |
| C=C(CC(=O)OCc1oc(=O)oc1C)C(=O)OC | 10 µM | 4 h |  | ~15 |
| Cc1c(S(=O)(=O)N2CCn3cccc3C2)cc(C(=O)NCc2cccnc2N2CCCC2)n1C |  |  |  | 27.6 |
| CCCCCCCCOC(=O)c1ccc(O)cc1 | 5 µM |  | pH 7.4 | 0.73 |
| Cc1c(S(=O)(=O)N2CCC(C)CC2)cc(C(=O)NCc2cccnc2N2CCCC2)n1C |  |  |  | 32.8 |
| C=C(CC(=O)OCOC(=O)C(C)(C)C)C(=O)OCOC(=O)C(C)(C)C | 10 µM | 4 h | pH 7.4 | > 10 |
